In ChEMBL document CHEMBL3421593, “Design, synthesis, and biological evaluation of ring-constrained novobiocin analogues as hsp90 C-terminal inhibitors” (ACS Med Chem Lett, 2015):
Calls of active or inactive are those of the source. The rule behind the calls is not given here.

What was measured:
[1] = Antiproliferative activity against human SKBR3 cells; assay type: functional, cell-based; settings: SK-BR-3
How it was run: (§1)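 Breast cancer lines used were SKBr3 (estrogen receptor negative, Her2 overexpressing) and MCF-7 (estrogen receptor positive). Values are mean ± standard deviation from at least two separate experiments, each performed in triplicate.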

[2] = molecular target: T1, Heat shock protein HSP90 (Homo sapiens) (UniProt P07900+P08238); experiment: Inhibition of HSP90 in human MCF7 cells assessed as induction of Raf1 protein degradation at 5 times antiproliferative IC50 level incubated for 24 hrs by Western blotting method; assay type: cell-based
[3] = molecular target: T1, Heat shock protein HSP90 (Homo sapiens); experiment: Inhibition of HSP90 in human MCF7 cells assessed as induction of Akt protein degradation at 5 times antiproliferative IC50 level incubated for 24 hrs by Western blotting method; assay type: cell-based
MCF7 [4] = experiment: Antiproliferative activity against human MCF7 cells; assay type: functional, cell-based; how it was run: as §1
[5] = molecular target: T1, Heat shock protein HSP90 (Homo sapiens); experiment: Inhibition of HSP90 in human MCF7 cells assessed as induction of Her2 protein degradation at 5 times antiproliferative IC50 level incubated for 24 hrs by Western blotting method; assay type: cell-based
[6] = molecular target: T1, Heat shock protein HSP90 (Homo sapiens); experiment: Inhibition of HSP90 in human MCF7 cells assessed as induction of Her2 protein degradation at 0.5 times antiproliferative IC50 level incubated for 24 hrs by Western blotting method; assay type: cell-based
[7] = molecular target: T1, Heat shock protein HSP90 (Homo sapiens); experiment: Inhibition of HSP90 in human MCF7 cells assessed as induction of Raf1 protein degradation at 0.5 times antiproliferative IC50 level incubated for 24 hrs by Western blotting method; assay type: cell-based
[8] = molecular target: T1, Heat shock protein HSP90 (Homo sapiens); experiment: Inhibition of HSP90 in human MCF7 cells assessed as induction of Akt protein degradation at 0.5 times antiproliferative IC50 level incubated for 24 hrs by Western blotting method; assay type: cell-based
[9] = molecular target: T1, Heat shock protein HSP90 (Homo sapiens); experiment: Inhibition of HSP90 in human MCF7 cells assessed as induction of Her2 protein degradation at 0.2 to 10 uM incubated for 24 hrs by Western blotting method; assay type: cell-based
MCF7 [10] = experiment: Effect on HSP90 protein expression in human MCF7 cells at 0.2 to 10 uM incubated for 24 hrs by Western blotting method; assay type: cell-based; settings: mcf7, 24 h
MCF7 [11] = experiment: Effect on actin protein expression in human MCF7 cells at 0.2 to 10 uM incubated for 24 hrs by Western blotting method; assay type: cell-based; settings: mcf7, 24 h
[12] = molecular target: T1, Heat shock protein HSP90 (Homo sapiens); experiment: Inhibition of HSP90 in human MCF7 cells assessed as induction of Raf1 protein degradation at 0.2 to 10 uM incubated for 24 hrs by Western blotting method; assay type: cell-based
[13] = molecular target: T1, Heat shock protein HSP90 (Homo sapiens); experiment: Inhibition of HSP90 in human MCF7 cells assessed as induction of Akt protein degradation at 0.2 to 10 uM incubated for 24 hrs by Western blotting method; assay type: cell-based

| SMILES | IC50 [1] | IC50 (MCF7 [4]) | other results |
| --- | --- | --- | --- |
| COc1cccc(-c2cc(C(=O)Nc3cc4ccc(OCCN(C)C)c(OC)c4oc3=O)ccc2OC)c1 | 2 µM | – | – |
| COc1cccc(-c2cc(C(=O)Nc3cc4ccc5c(c4oc3=O)NC(=O)C(CCCNC3CCCCC3)O5)ccc2OC)c1 (stereo unspecified) | 0.2 µM | 0.35 µM | inhibition [2]: Active; inhibition [3]: Active; inhibition [5]: Active; inhibition [6]: Active; inhibition [7]: Active; inhibition [8]: Active |
| COc1cccc(-c2cc(C(=O)Nc3cc4ccc5c(c4oc3=O)NC(=O)C(CCCNC3CC4CCC3C4)O5)ccc2OC)c1 (stereo unspecified) | 1.26 µM | 1.34 µM | – |
| COc1cccc(-c2cc(C(=O)Nc3cc4ccc5c(c4oc3=O)NC(=O)C(CN3CCN(C(=O)OC(C)(C)C)CC3)O5)ccc2OC)c1 (stereo unspecified) | > 50 µM | > 50 µM | – |
| COc1cccc(-c2cc(C(=O)Nc3cc4ccc5c(c4oc3=O)NC(=O)C(CCCN3CCCCC3)O5)ccc2OC)c1 (stereo unspecified) | 0.78 µM | 0.85 µM | inhibition [2]: Active; inhibition [3]: Active; inhibition [9]: Dose-dependent effect; Activity (MCF7 [10]): Non-toxic; Activity (MCF7 [11]): Non-toxic; inhibition [5]: Active; inhibition [12]: Dose-dependent effect; inhibition [6]: Active; inhibition [7]: Active; inhibition [13]: Dose-dependent effect; inhibition [8]: Active |
| COc1cccc(-c2cc(C(=O)Nc3cc4ccc5c(c4oc3=O)NC(=O)C(CCN3CCCC3)O5)ccc2OC)c1 (stereo unspecified) | 3.49 µM | 5.2 µM | – |
| COc1cccc(-c2cc(C(=O)Nc3cc4ccc5c(c4oc3=O)NC(=O)C(Cc3ccc(C)cc3)O5)ccc2OC)c1 (stereo unspecified) | > 50 µM | > 50 µM | – |
| COc1cccc(-c2cc(C(=O)Nc3cc4ccc5c(c4oc3=O)NC(=O)C(Cc3ccccc3)O5)ccc2OC)c1 (stereo unspecified) | 21.5 µM | 22.1 µM | – |
| COc1cccc(-c2cc(C(=O)Nc3cc4ccc5c(c4oc3=O)NC(=O)C(c3ccccc3)O5)ccc2OC)c1 (stereo unspecified) | 48.2 µM | > 50 µM | – |
| COc1cccc(-c2cc(C(=O)Nc3cc4cc(OC)c(OC(C)=O)c(C)c4oc3=O)ccc2OC)c1 | 6 µM | – | – |
| COc1cccc(-c2cc(C(=O)Nc3cc4ccc5c(c4oc3=O)NC(=O)C(CN3CCNCC3)O5)ccc2OC)c1 (stereo unspecified) | 5.78 µM | 5.27 µM | – |
| COc1cccc(-c2cc(C(=O)Nc3cc4ccc5c(c4oc3=O)NC(=O)C(CCCN3CCCC3)O5)ccc2OC)c1 (stereo unspecified) | 1.02 µM | 1.49 µM | – |
| COc1cccc(-c2cc(C(=O)Nc3cc4ccc5c(c4oc3=O)NC(=O)C(CCCN3CCN(C)CC3)O5)ccc2OC)c1 (stereo unspecified) | 1.76 µM | 2.43 µM | – |
| COc1cccc(-c2cc(C(=O)Nc3cc4ccc5c(c4oc3=O)NC(=O)C(CCN3CCNCC3)O5)ccc2OC)c1 (stereo unspecified) | 5.44 µM | 7.63 µM | – |
| COc1cccc(-c2cc(C(=O)Nc3cc4ccc5c(c4oc3=O)NC(=O)C(C(=O)N3CCCC3)O5)ccc2OC)c1 (stereo unspecified) | > 50 µM | > 50 µM | – |
| COc1ccc(CC2Oc3ccc4cc(NC(=O)c5ccc(OC)c(-c6cccc(OC)c6)c5)c(=O)oc4c3NC2=O)cc1 (stereo unspecified) | 8.37 µM | 6.12 µM | – |
| COc1cccc(-c2cc(C(=O)Nc3cc4ccc(O[C@H]5OC(C)(C)[C@@H](OC)[C@H](O)[C@@H]5O)c(OC)c4oc3=O)ccc2OC)c1 | 13.9 µM | 9 µM | – |
| COc1cccc(-c2cc(C(=O)Nc3cc4ccc5c(c4oc3=O)NC(=O)C(C(N)=O)O5)ccc2OC)c1 (stereo unspecified) | > 50 µM | 33.4 µM | – |
| COc1cccc(-c2cc(C(=O)Nc3cc4ccc5c(c4oc3=O)NC(=O)C(CCCN[C@]34CC6CC(C[C@@H](C6)C3)C4)O5)ccc2OC)c1 (stereo partly specified) | 0.62 µM | 0.72 µM | inhibition [2]: Active; inhibition [3]: Active; inhibition [5]: Active; inhibition [6]: Active; inhibition [7]: Active; inhibition [8]: Active |
| COc1cccc(-c2cc(C(=O)Nc3cc4ccc5c(c4oc3=O)NC(=O)C(CCN3CCN(C)CC3)O5)ccc2OC)c1 (stereo unspecified) | 4.1 µM | 5.68 µM | – |
| COc1cccc(-c2cc(C(=O)Nc3cc4ccc5c(c4oc3=O)NC(=O)C(CCN(C)C)O5)ccc2OC)c1 (stereo unspecified) | 8.06 µM | 11.4 µM | – |
| COc1cccc(-c2cc(C(=O)Nc3cc4ccc5c(c4oc3=O)NC(=O)C(CCNC34C[C@H]6C[C@@H](C3)C[C@@H](C4)C6)O5)ccc2OC)c1 (stereo partly specified) | 0.88 µM | 1.09 µM | – |
| COc1cccc(-c2cc(C(=O)Nc3cc4ccc5c(c4oc3=O)NC(=O)C(CN3CCCC3)O5)ccc2OC)c1 (stereo unspecified) | 15 µM | 22.9 µM | – |
| COc1cccc(-c2cc(C(=O)Nc3cc4ccc5c(c4oc3=O)NC(=O)C(CCNC3CC4CCC3C4)O5)ccc2OC)c1 (stereo unspecified) | 0.68 µM | 1.22 µM | – |
| COc1cccc(-c2cc(C(=O)Nc3cc4ccc5c(c4oc3=O)NC(=O)C(CCCCN3CCCC3)O5)ccc2OC)c1 (stereo unspecified) | 2.5 µM | 1.53 µM | – |
| COc1cccc(-c2cc(C(=O)Nc3cc4ccc5c(c4oc3=O)NC(=O)C(CCCN3CCNCC3)O5)ccc2OC)c1 (stereo unspecified) | 9.08 µM | 12.8 µM | – |
| COc1cccc(-c2cc(C(=O)Nc3cc4ccc5c(c4oc3=O)NC(=O)C(CCN3CCCCC3)O5)ccc2OC)c1 (stereo unspecified) | 1.03 µM | 1.04 µM | – |
| COc1cccc(-c2cc(C(=O)Nc3cc4ccc5c(c4oc3=O)NC(=O)C(CCNC3CCCCC3)O5)ccc2OC)c1 (stereo unspecified) | 0.78 µM | 1.16 µM | – |
| COc1cccc(-c2cc(C(=O)Nc3cc4ccc5c(c4oc3=O)NC(=O)C(CCN3CCOCC3)O5)ccc2OC)c1 (stereo unspecified) | 6.66 µM | 7.44 µM | – |
| COc1cccc(-c2cc(C(=O)Nc3cc4ccc5c(c4oc3=O)NC(=O)C(Cc3ccc(Cl)cc3)O5)ccc2OC)c1 (stereo unspecified) | > 50 µM | > 50 µM | – |
